Laboratory results reported in ChEMBL document CHEMBL3297699, “Synthesis of novel fluoro analogues of MKC442 as microbicides” (J Med Chem, 2014).

Columns and labels:
[1] = Cytotoxicity against human MT4 cells after 96 hrs by MTT assay; format: cell-based
Method in brief: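 Serial compound dilutions (from DMSO stocks at […]) are added, then cells are held 96 h at 37 °C in humidified 5% CO2. Viability is read by MTT. The value is the concentration reducing proliferation by 50%, as the mean of three independent determinations, run in parallel with the antiviral assays.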

[2] = tested on: Human immunodeficiency virus 1; experiment: Antiviral activity against wild type HIV1 3B infected in human MT4 cells assessed as inhibition of virus-induced cytopathogenicity after 4 days by MTT assay; format: functional, organism-based; conditions: Human immunodeficiency virus 1, 3B, MT4, 96 h
Method in brief: (§1)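 MT-4 cells grown at 37 °C, 5% CO2 in RPMI-1640 with 10% FCS, penicillin and streptomycin. Compounds taken up in DMSO at […] (stock), then diluted in medium. 1 × 10^4 cells per well with serial compound dilutions, then HIV-1 inoculum sized to give complete cytopathogenicity by day 4. Viability read by MTT. […] Mean of three independent determinations.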

[3] = tested on: Human immunodeficiency virus 1; experiment: Antiviral activity against efavirenz-resistant HIV1 harboring RT 100I, 103R, 179D, 225H mutant infected in human MT4 cells assessed as inhibition of virus-induced cytopathogenicity after 4 days by MTT assay; format: functional, organism-based; conditions: Human immunodeficiency virus 1, MT4; method in brief: as §1
[4] = tested on: Human immunodeficiency virus 1; experiment: Antiviral activity against […] HIV1 harboring Y181C mutant infected in human MT4 cells assessed as inhibition of virus-induced cytopathogenicity after 4 days by MTT assay; format: functional, organism-based; conditions: Human immunodeficiency virus 1, MT4, 96 h; method in brief: as §1
[5] = tested on: Human immunodeficiency virus 1; experiment: Antiviral activity against […] HIV1 harboring 103N, 181C mutant infected in human MT4 cells assessed as inhibition of virus-induced cytopathogenicity after 4 days by MTT assay; format: functional, organism-based; conditions: Human immunodeficiency virus 1, MT4, 96 h; method in brief: as §1
[6] = tested on: Human immunodeficiency virus 1; experiment: Antiviral activity against zidovudine-resistant HIV1 harboring RT 67N, 70R, 215F, 219Q mutant infected in human MT4 cells assessed as inhibition of virus-induced cytopathogenicity after 4 days by MTT assay; format: functional, organism-based; conditions: Human immunodeficiency virus 1, MT4, 96 h; method in brief: as §1
[7] = tested on: Human immunodeficiency virus 1; experiment: Antiviral activity against saquinavir-resistant HIV1 infected in human MT4 cells assessed as inhibition of virus-induced cytopathogenicity after 4 days by MTT assay; format: functional, organism-based; conditions: Human immunodeficiency virus 1, MT4, 96 h; method in brief: as §1
[8] = tested on: Human immunodeficiency virus 1; experiment: Antiviral activity against MDR-resistant HIV1 harboring 41L, 74V, 106A, 215Y mutant infected in human MT4 cells assessed as inhibition of virus-induced cytopathogenicity after 4 days by MTT assay; format: functional, organism-based; conditions: Human immunodeficiency virus 1, MT4, 96 h; method in brief: as §1
[9] = tested on: Human immunodeficiency virus 1; experiment: Antiviral activity against 6-[(3,5-Dimethylphenyl)fluoromethyl]-5-ethyl-1-{[[4-(3-hydroxyprop-1-ynyl)benzyl]oxy]methyl}pyrimidine-2,4(1H,3H)-dione-resistant HIV1 harboring RT 106I, 181C mutant infected in human MT4 cells assessed as inhibition of virus-induced cytopathogenicity after 4 days by MTT assay; format: functional, organism-based; conditions: Human immunodeficiency virus 1, MT4; method in brief: as §1
[10] = tested on: Human immunodeficiency virus 1; experiment: Antiviral activity against MC1220-resistant HIV1 harboring RT 100I, 179D, 181C mutant infected in human MT4 cells assessed as inhibition of virus-induced cytopathogenicity after 4 days by MTT assay; format: functional, organism-based; conditions: Human immunodeficiency virus 1, MT4, 96 h; method in brief: as §1
[11] = tested on: Human immunodeficiency virus 1; experiment: Antiviral activity against TMC120-resistant HIV1 harboring RT 100I, 138G mutant infected in human MT4 cells assessed as inhibition of virus-induced cytopathogenicity after 4 days by MTT assay; format: functional, organism-based; conditions: Human immunodeficiency virus 1, MT4, 96 h; method in brief: as §1
[12] = tested on: Human immunodeficiency virus 1; experiment: Antiviral activity against TMC125-resistant HIV1 harboring RT 109M, 138K, 190E mutant infected in human MT4 cells assessed as inhibition of virus-induced cytopathogenicity after 4 days by MTT assay; format: functional, organism-based; conditions: Human immunodeficiency virus 1, MT4, 96 h; method in brief: as §1
[13] = tested on: Human immunodeficiency virus 1; experiment: Antiviral activity against HIV1 MP1308 infected in human dendritic cells assessed as inhibition of p24; conditions: Human immunodeficiency virus 1, MP1308, dendritic cells
[14] = tested on: Human immunodeficiency virus 1; experiment: Antiviral activity against HIV1 MP1033 infected in human dendritic cells assessed as inhibition of p24; conditions: Human immunodeficiency virus 1, MP1033, dendritic cells
[15] = tested on: Human immunodeficiency virus 1; experiment: Antiviral activity against HIV1 W5269 infected in human dendritic cells assessed as inhibition of p24 production; conditions: Human immunodeficiency virus 1, W5269, dendritic cells
[16] = tested on: Human immunodeficiency virus 1; experiment: Antiviral activity against HIV1 CRF01 infected in human dendritic cells assessed as inhibition of p24 in supernatants; conditions: Human immunodeficiency virus 1, CRF01, dendritic cells
[17] = tested on: Human immunodeficiency virus 1; experiment: Antiviral activity against HIV1 CRF02 infected in human dendritic cells assessed as inhibition of p24 in supernatants; conditions: Human immunodeficiency virus 1, CRF02, dendritic cells
[18] = tested on: Human immunodeficiency virus 1; experiment: Antiviral activity against HIV1 MP634 infected in human dendritic cells assessed as inhibition of p24 in supernatants; conditions: Human immunodeficiency virus 1, MP634, dendritic cells
[19] = tested on: Human immunodeficiency virus 1; experiment: Antiviral activity against NRTI-resistant HIV1 MP1315 infected in human dendritic cells assessed as inhibition of p24 in supernatants; conditions: Human immunodeficiency virus 1, MP1315, dendritic cells
[20] = Cytotoxicity against human MT4 cells after 40 days by MTT assay; format: cell-based
Method in brief: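 Mock-infected MT-4 cells at 1 × 10^5 cells/mL, 37 °C, with various compound concentrations for 40 days. One-tenth of the culture is moved every 3−4 days into fresh drug-containing medium at low density to keep growth exponential. Viability is read by MTT at each passage. The value is the maximum concentration still allowing exponential proliferation, as the mean of three determinations.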

[21] = tested on: Human immunodeficiency virus 1; experiment: Antiviral activity against HIV1 infected in human MT4 cells assessed as lowest compound concentration required to irreversibly knock out vial multiplication treated by chronic treatment measured after 40 days by MTT assay; format: functional
Method in brief: (§2)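 HIV-1-infected MT-4 cells at high MOI (5−10 CCID50/cell) in 40-day assays. Compound is given continuously (chronic), for only the first 4 h after infection, or for 4 h immediately before infection. Cells are resuspended at 10^5 cells/mL every 4 days. The value is the lowest concentration that irreversibly knocks out HIV-1 multiplication, as the mean of three independent determinations.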

[22] = tested on: Human immunodeficiency virus 1; experiment: Antiviral activity against HIV1 infected in human MT4 cells assessed as lowest compound concentration required to irreversibly knock out vial multiplication treated 4 hrs after infection measured after 40 days by MTT assay; format: functional; method in brief: as §2
[23] = tested on: Human immunodeficiency virus 1; experiment: Antiviral activity against HIV1 infected in human MT4 cells assessed as lowest compound concentration required to irreversibly knock out vial multiplication treated 4 hrs before infection measured after 40 days by MTT assay; format: functional; method in brief: as §2
[24] = tested on: Human immunodeficiency virus 1; experiment: Antiviral activity against HIV1 MP411 infected in human dendritic cells assessed as inhibition of p24 in supernatants; conditions: Human immunodeficiency virus 1, MP411, dendritic cells

| SMILES | CC50 at 96 h [1] | EC50 [2] | EC50 [3] | EC50 [4] | EC50 [5] | EC50 [6] | EC50 [7] | EC50 [8] | EC50 [9] | EC50 [10] | EC50 [11] | EC50 [12] | further results |
| --- | --- | --- | --- | --- | --- | --- | --- | --- | --- | --- | --- | --- | --- |
| CCOCn1c(C(F)c2cc(C)cc(C)c2)c(CC)c(=O)[nH]c1=O (configuration not stated) | 85000 nM | 5 nM | 6000 nM | 300 nM | 2000 nM | 40 nM | 9000 nM |  |  |  |  |  |  |
| Cc1ccnc2c1NC(=O)c1cccnc1N2C1CC1 [NEVIRAPINE] | > 100000 nM |  | > 10000 nM | > 10000 nM | > 10000 nM | 60 nM |  | 3000 nM | > 20000 nM | 4000 nM | 1000 nM | > 20000 nM |  |
| CCc1c(C(F)c2cc(C)cc(C)c2)[nH]c(=O)n(COCc2ccc(I)cc2)c1=O (configuration not stated) | > 100000 nM | 9000 nM | > 100000 nM | > 100000 nM | > 100000 nM | 11000 nM | 23000 nM | > 100000 nM |  |  |  |  |  |
| CCc1c(C(F)c2cc(C)cc(C)c2)n(COCc2ccc(I)cc2)c(=O)[nH]c1=O (configuration not stated) | 43000 nM | 400 nM | 1400 nM | 200 nM | 2000 nM | 300 nM | 1200 nM | 1500 nM |  |  |  |  |  |
| CCc1c(C(F)c2cc(C)cc(C)c2)n(COCc2ccc(C#CC=O)cc2)c(=O)[nH]c1=O (configuration not stated) | 27000 nM | 80 nM | 2400 nM | 400 nM | 14000 nM | 100 nM | 5200 nM | 2300 nM |  |  |  |  |  |
| O=C1Nc2ccc(Cl)cc2[C@@](C#CC2CC2)(C(F)(F)F)O1 [EFAVIRENZ] |  |  | 6000 nM |  | 80 nM | 2 nM |  | 4 nM | 60 nM | 100 nM | 90 nM | 7000 nM | EC99 [13]: 0.01 µM; EC99 [14]: 0.01 µM; EC99 [15]: 0.01 µM; EC99 [16]: 0.01 µM; EC99 [17]: 0.01 µM; EC99 [18]: 0.01 µM; EC99 [19]: ≤ 0.0001 µM |
| C=C(C)COCn1c(C(F)c2cc(C)cc(C)c2)c(CC)c(=O)[nH]c1=O (configuration not stated) | 40000 nM | 8 nM | 4000 nM | 400 nM | 7000 nM | 70 nM | 3800 nM | 3400 nM |  |  |  |  |  |
| CCOCn1c(Cc2ccccc2)c(C(C)C)c(=O)[nH]c1=O [EMIVIRINE] | > 100000 nM |  | 100000 nM | > 10000 nM | > 100000 nM | 80 nM | 60 nM | 1500 nM |  |  |  |  |  |
| Cc1cn([C@H]2C[C@H](N=[N+]=[N-])[C@@H](CO)O2)c(=O)[nH]c1=O [ZIDOVUDINE] |  | 10 nM | 10 nM | 20 nM | 10 nM | 200 nM |  | 200 nM | 10 nM | 9 nM | 10 nM | 8 nM |  |
| C=CCOCn1c(C(F)c2cc(C)cc(C)c2)c(CC)c(=O)[nH]c1=O (configuration not stated) | 64000 nM | 4 nM | 2000 nM | 200 nM | 1600 nM | 50 nM | 4200 nM |  |  |  |  |  |  |
| Cc1cc(C#N)cc(C)c1Oc1nc(Nc2ccc(C#N)cc2)nc(N)c1Br [ETRAVIRINE] |  |  | 300 nM | 10 nM | 10 nM | 1 nM |  | 1 nM | 100 nM | 30 nM | 70 nM | 200 nM |  |
| CC(C)(C)NC(=O)[C@@H]1C[C@@H]2CCCC[C@@H]2CN1C[C@@H](O)[C@H](Cc1ccccc1)NC(=O)[C@H](CC(N)=O)NC(=O)c1ccc2ccccc2n1 | 15000 nM | 20 nM | 10 nM | 20 nM | 10 nM | 10 nM | 90 nM | 20 nM | 20 nM | 10 nM | 20 nM | 10 nM |  |
| Cc1cc(C)c(Nc2ccnc(Nc3ccc(C#N)cc3)n2)c(C)c1 [DAPIVIRINE] | 2000 nM | 3 nM | 200 nM | 40 nM | 50 nM | 1 nM | 3 nM | 2 nM | 100 nM | 100 nM | > 20000 nM | > 20000 nM | MNTC at 960 h [20]: 300 nM; Activity [21]: 0.1 µM; Activity [22]: >20 µM; Activity [23]: >20 µM; EC99 [13]: 0.01 µM; EC99 [14]: 0.01 µM; EC99 [16]: 0.01 µM; EC99 [17]: 0.01 µM; EC99 [18]: 0.01 µM; EC99 [24]: 0.01 µM; EC99 [19]: 0.0001 µM |
